Assay outcomes (PubChem)
A selection: hits, their analogues and other compounds. The true share with any hit is near 2.2%.
RanGTP-Imp inh = inhibitors of RanGTP-importin-beta interaction, primary screen, biochemical, FRET, CFP-Ran, YFP-importin-beta, homogeneous. cell-free CFP-Ran/YFP-importin-beta FRET ratio. inhibition, % (no concentration beside the values). 1.1% of 300,000 active;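 active = more than half of the replicate wells show a fall in the fluorescence ratio signal beyond about 16%, limit read from the data, passing the limit was not always enough; inconclusive = exactly half of the replicate wells pass the set limit; inactive = fewer than half of replicates pass the limit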
Runt-SMMHC FRET = inhibitors of human RUNX1 Runt domain binding to CBFb-SMMHC; Q01196+Q13951; 0.74% of 220,000 active; inhibition, % at 20 µM; Cerulean-Runt/Venus-CBFb-SMMHC FRET ratio 530/480, 1 h;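 active = mean inhibition across duplicate retests at 20 µM reaching about 50%, limit read from the data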;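 also: inhibitors lower the FRET ratio by blocking Runt binding to CBFb-SMMHC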
Target sequence (Q01196 whole entry, looked up, the tested form may be a part): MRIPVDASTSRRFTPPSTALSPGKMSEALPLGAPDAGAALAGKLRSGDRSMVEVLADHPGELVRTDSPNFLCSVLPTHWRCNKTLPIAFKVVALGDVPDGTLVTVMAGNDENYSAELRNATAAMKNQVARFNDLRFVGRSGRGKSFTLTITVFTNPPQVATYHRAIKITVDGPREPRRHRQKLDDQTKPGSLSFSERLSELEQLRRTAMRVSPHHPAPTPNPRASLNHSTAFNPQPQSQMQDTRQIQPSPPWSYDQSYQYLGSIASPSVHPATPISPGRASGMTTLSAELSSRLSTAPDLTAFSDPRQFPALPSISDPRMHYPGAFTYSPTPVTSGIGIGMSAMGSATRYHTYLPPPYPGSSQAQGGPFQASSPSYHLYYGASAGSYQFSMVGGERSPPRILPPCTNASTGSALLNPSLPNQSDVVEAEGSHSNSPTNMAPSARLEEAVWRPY
Target sequence (Q13951 whole entry, looked up, the tested form may be a part): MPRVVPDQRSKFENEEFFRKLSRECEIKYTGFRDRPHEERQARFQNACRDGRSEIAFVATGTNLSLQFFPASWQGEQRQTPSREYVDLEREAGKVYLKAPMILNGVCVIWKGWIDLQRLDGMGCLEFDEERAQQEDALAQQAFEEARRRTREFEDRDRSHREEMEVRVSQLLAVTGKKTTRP
Runt-CBFb FRET = blocks binding of human RUNX1 Runt domain to CBFb; inhibition, % at 20 µM; 0.46% of 220,000 active; Cerulean-Runt/Venus-CBFb FRET ratio 530/480, 1 h; Q01196+Q13951; AID 1496;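 active = inhibition over about 50% at 20 µM in the single-dose screen, limit read from the data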
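Assay system: Cerulean-Runt domain fusion protein, energy donor; Signal: fluorescence energy transfer, 422 nm excitation, 530/480 nm emission; Timing: 1 h compound exposure, room temperature; Control set: unlabeled CBFb; Medium: Tris buffer pH 7.5 with salts and BSA; Compound: single test concentration of 20 µM, 1% DMSO final; Probe or stimulus: Venus-CBFb 100 nM.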
Hck Nef HTS = blocks Nef-activated human Hck kinase; Recombinant Hck-YEEI plus Nef, Z-Lyte FRET kinase assay; inhibition, % at 20 µM; 0.68% of 220,000 active; AID 463187;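 active = Hck-Nef kinase inhibition above about 50%, limit read from the data; inactive = inhibition below that limit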
Tb hexokinase = T. brucei hexokinase 1 inhibition. 0.11% of 220,000 active. recombinant TbHK1, G6PDH-coupled NADH A340. AID 1430. inhibition, % at 10 µM;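 active = inhibition of 50% or more in the single-dose primary screen; inactive = inhibition below 50%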
14-3-3 Bad inh = disrupts binding of bovine 14-3-3 zeta to phospho-Bad peptide | TR-FRET 14-3-3zeta/Dy647-pBad peptide displacement, 1 h | inhibition, % at 21.7 µM | 0.71% of 220,000 active;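 active = inhibition above about 70%, limit read from the data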
Large screens that a line does not name were inactive.

COc1ccccc1NS(=O)(=O)c1cc(NC(=O)c2cccs2)ccc1N1CCCCC1	none
COc1cc(OC)cc(C(=O)NNC(=O)C(=O)Nc2cc(OC)c(Cl)cc2OC)c1	none (no result: Runt-SMMHC FRET, Runt-CBFb FRET, Hck Nef HTS, Tb hexokinase, 14-3-3 Bad inh)
CC(CN1CCCC1)OC(=O)c1ccccc1Cl (stereo not given)	none (no result: Runt-SMMHC FRET, Runt-CBFb FRET, Hck Nef HTS, Tb hexokinase, 14-3-3 Bad inh)
CCCCCCNC(=O)N[C@@H](C(=O)NCCC[C@H]1CN2C(=NC[C@@H]2Cc2ccccc2)N1CCc1cccc(OC)c1)C(C)C	Runt-SMMHC FRET 62.7
CCOn1c(=O)c(-c2cccs2)[n+]([O-])c2ccccc21	RanGTP-Imp inh 20.6
CCOC(=O)c1cc(-c2ccccc2)sc1NC(=O)COC(=O)c1ccc(Cl)c(S(N)(=O)=O)c1	none
CCN(CC)CCCNc1nc2cc(OC)c(OC)cc2c2nc(-c3ccccc3)nn12	RanGTP-Imp inh 50
COc1ccc(Cn2c(-c3ccc(OC)cc3)nc3c(c(=O)c4ccccc4n3C)c2=O)cc1	none
CC(C)(C)c1c(Cl)c(O)c(-c2ccccc2)c(=O)n1-c1ccccc1	RanGTP-Imp inh inconclusive, 14-3-3 Bad inh 80
COC(=O)c1ccc2nc(Nc3nc4ccc(F)cc4s3)sc2c1	14-3-3 Bad inh 76.8
O=C(CCC1CCCN(C(=O)CCN2CCCCC2=O)C1)NCc1ccccc1F (stereo not given)	RanGTP-Imp inh inconclusive
O=C(c1ccco1)N1CCN(Cc2ccc(Cl)cc2)CC1	14-3-3 Bad inh 78.2
CCN(CC)c1ccc2cc(S(=O)(=O)c3ccc(C)cc3)c(=O)oc2c1	RanGTP-Imp inh 137, Runt-SMMHC FRET 79
Cc1cc(C)c(C)c(S(=O)(=O)NCCCN2CCOCC2)c1C	14-3-3 Bad inh 86
CC(=O)Oc1ccccc1N(C(C)=O)S(=O)(=O)c1cccc([N+](=O)[O-])c1	none
COc1ccc(C(=O)NN=C2CCCC2)cc1	RanGTP-Imp inh 28 (no result: Runt-SMMHC FRET, Runt-CBFb FRET, Hck Nef HTS, Tb hexokinase, 14-3-3 Bad inh)
COc1ccc(-n2c(N)c(C(=O)NCC3CCCO3)c3nc4ccccc4nc32)c(OC)c1 (stereo not given)	RanGTP-Imp inh 52, Runt-SMMHC FRET 106, Hck Nef HTS 75
Cc1onc(-c2ccccc2)c1C(=O)Nc1nncs1	none (no result: Runt-SMMHC FRET, Runt-CBFb FRET, Hck Nef HTS, Tb hexokinase, 14-3-3 Bad inh)
Cc1cc(O)ccc1Nc1nc(-c2cccs2)cs1	Hck Nef HTS 57.4
FC(F)(F)c1cccc(N2CCN(CC3CC4C=CC3C4)CC2)c1 (stereo not given)	14-3-3 Bad inh 83.0
COc1ccc(OCc2cc(C(=O)N3CCC(c4ccccc4)CC3)no2)c(Cl)c1	none (no result: Runt-SMMHC FRET, Runt-CBFb FRET, Hck Nef HTS, Tb hexokinase, 14-3-3 Bad inh)
Cc1cc(NC(=O)CCl)n(-c2nc3ccccc3s2)n1	Hck Nef HTS 58.6
CCCCc1cc(=O)oc2cc(O)cc(O)c12	Runt-SMMHC FRET 61
N#CC(C(=O)NCc1ccccc1)c1nc2ccccc2nc1N1CCCC1 (stereo not given)	RanGTP-Imp inh 35, Runt-SMMHC FRET 66
Cc1cccc2c1-c1sc(C(=O)Nc3nccs3)cc1CO2	RanGTP-Imp inh 22.3
Cc1[nH]c2ccccc2c1/C=C/c1nc2ccccc2c(=O)n1-c1ccc([N+](=O)[O-])cc1	RanGTP-Imp inh 38.4
O=S(=O)(c1ccccc1)N1N=C(c2cccs2)CC1c1ccc(Br)cc1 (stereo not given)	none
COc1ccc(C2CC(c3ccccc3)=NN2c2ccc(S(N)(=O)=O)cc2)cc1 (stereo not given)	Hck Nef HTS 108
CCn1c(=O)c2sccc2n(Cc2cc(C(=O)OC)ccc2OC)c1=O	none (no result: Runt-SMMHC FRET, Runt-CBFb FRET, Hck Nef HTS, Tb hexokinase, 14-3-3 Bad inh)
CCCS(=O)(=O)N1CCN(CC2CC3C=CC2C3)CC1 (stereo not given)	14-3-3 Bad inh 72 (no result: RanGTP-Imp inh)
O=Nc1[nH]c(=O)c(/C=C(\O)c2ccccc2)nc1NO	none (no result: Runt-SMMHC FRET, Runt-CBFb FRET, Hck Nef HTS, Tb hexokinase, 14-3-3 Bad inh)
CCOc1cc(N2CCOCC2)c(OCC)cc1NC(=O)COc1ccc2ccc(=O)oc2c1	none
Cc1ccc(S(=O)(=O)N2CCN(Cc3ccccc3C(F)(F)F)CC2)cc1	14-3-3 Bad inh 82
Cc1nn(C(C)C(=O)N2CCOCC2)c(C)c1[N+](=O)[O-] (stereo not given)	none
Cn1c(NNC(=O)c2cccc3ccccc23)cc(=O)n(C)c1=O	RanGTP-Imp inh 24, Runt-SMMHC FRET 93
CCCNC(=O)COC(=O)c1cccnc1Nc1ccccc1F	none
Cc1ccc(NC(=O)CSc2nnc(C(F)(F)F)n2C)cc1[N+](=O)[O-]	none
COc1ccc(S(=O)(=O)Nc2ccccn2)cc1C(=O)Nc1ccccc1	none (no result: Runt-SMMHC FRET, Runt-CBFb FRET, Hck Nef HTS, Tb hexokinase, 14-3-3 Bad inh)
